The target in one series is HsRPYK (Homo sapiens, UniProt P30613). Nature of the series: Inhibition of HsRPYK. In kind it is biochemical.
In series [1] the test system is four human PYK isoenzymes. Nature of the series: Irreversible inhibition of human PYK isoenzymes. It counts as biochemical.
A further series deals with LmPYK (Leishmania mexicana, UniProt Q27686). In words: PYK inhibitor assay. It counts as biochemical. In short, it runs like this: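 Pre-incubation mix held at 25 °C: LmPYK 1.6 U/mL, 0.4 mM PEP, 3.2 U/mL lactate dehydrogenase and 0.2 mM NADH in 50 mM TEA pH 7.2, 100 mM KCl, 3 mM MgCl2, 10% glycerol. Test compound (final 50 µM, from DMSO stock) added last; buffer-only control. Every 20 min […], an aliquot was started with 0.2 mM ADP (final). A340 decrease followed for 2 min. Initial rate expressed as % of control.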

In series [2] the target is Lys335Arg mutant of LmPYK (Leishmania mexicana, UniProt Q27686, K336R). Nature of the series: PYK inhibitor assay with Lys335Arg mutant. Conditions: 50 µM DBS, 0.4 mM PEP, identical assay conditions to wild-type. It counts as biochemical.
Another series in a line: Chemical stability. Conditions: hydrolysis of the linkage to saccharin moiety.
The nature of a further series: Solubility. In kind it is physicochemical. Particulars: relative to original screening hit NCGC00186526.
For series [3], the target named is rabbit lactate dehydrogenase (Oryctolagus cuniculus, UniProt P13491). Nature of the series: Inhibition of coupling enzyme lactate dehydrogenase. Particulars: active-site Lys56. It counts as biochemical.
For a further series, the target named is wild-type LmPYK (Leishmania mexicana, UniProt Q27686). Nature of the series: qHTS / LmPYK activity assay. It counts as biochemical. On the technique in general: qHTS replaces the single test concentration by a dilution series.

SMILES strings stand for the structures.

Sequence of HsRPYK (P30613 whole entry): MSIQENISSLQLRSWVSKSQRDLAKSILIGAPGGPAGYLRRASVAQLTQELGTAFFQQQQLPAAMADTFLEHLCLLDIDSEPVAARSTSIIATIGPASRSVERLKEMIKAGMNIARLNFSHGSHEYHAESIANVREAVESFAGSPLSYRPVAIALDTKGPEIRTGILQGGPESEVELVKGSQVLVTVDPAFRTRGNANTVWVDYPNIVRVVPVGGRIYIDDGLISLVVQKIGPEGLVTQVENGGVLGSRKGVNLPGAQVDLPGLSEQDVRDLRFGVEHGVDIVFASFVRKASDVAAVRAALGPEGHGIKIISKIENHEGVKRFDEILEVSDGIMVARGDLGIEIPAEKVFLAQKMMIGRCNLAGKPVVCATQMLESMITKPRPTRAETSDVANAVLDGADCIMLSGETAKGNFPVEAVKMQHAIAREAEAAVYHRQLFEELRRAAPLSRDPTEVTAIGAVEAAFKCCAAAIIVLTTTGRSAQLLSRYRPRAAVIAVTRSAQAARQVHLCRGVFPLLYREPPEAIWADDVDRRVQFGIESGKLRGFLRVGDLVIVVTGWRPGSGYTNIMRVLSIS

In turn, `O=C(O)c1ccc(SC2=NS(=O)(=O)c3ccccc32)cc1` [DBS, 4-[(1,1-dioxo-1,2-benzothiazol-3-yl)sulfanyl]benzoic acid] had an IC50 against HsRPYK of 8 µM. Also, the irreversible inhibition entry in series [1] is given as “irreversibly inhibited”. Moreover, the “time to maximal inhibition” value on LmPYK (50 µM DBS, 25 °C) is ~ 250 min. Further, the inhibition at 50 µM on LmPYK (read-out: Maximal inhibition) is about 80%. Moreover, in series [2], the “change in activity over time” value is “essentially no change in activity over time”. Further, the stability result in “Chemical stability” was “improved stability and solubility profiles”. In “Solubility”, the solubility result is “improved stability and solubility profiles”. Also, in series [3], the “inhibition of rabbit lactate dehydrogenase” value is “inability of DBS to inhibit”.
At wild-type LmPYK, `Cc1ccc(C)c(OC2=NS(=O)(=O)c3ccccc32)c1` [NCGC00186526] had an IC50 of 10 µM. This lies in the double-digit micromolar range.
In the case of `Cc1ccc(C)c(SC2=NS(=O)(=O)c3ccccc32)c1` [NCGC00188411], the stability entry in “Chemical stability” is on record as “Stable”. At wild-type LmPYK, this compound registered an IC50 of 5 µM.

What is called IC50 is the point on the concentration scale where inhibition reaches its midpoint. The inhibition is how much of the control response was suppressed.

The record behind these values is PMC3498827 (The Biochemical journal, 2012).
